Experimental data reported in ChEMBL document CHEMBL1132971, “New azolidinediones as inhibitors of protein tyrosine phosphatase 1B with antihyperglycemic properties” (J Med Chem, 2000).

Legend:
[1] = molecular target: T1, Tyrosine-protein phosphatase non-receptor type 1 (Rattus norvegicus, UniProt P20417); assay: Concentration required to inhibit PTPase activity, recombinant r-PTP1B as the enzyme at a concentration 2.5 uM.
T1 sequence (P20417 whole entry): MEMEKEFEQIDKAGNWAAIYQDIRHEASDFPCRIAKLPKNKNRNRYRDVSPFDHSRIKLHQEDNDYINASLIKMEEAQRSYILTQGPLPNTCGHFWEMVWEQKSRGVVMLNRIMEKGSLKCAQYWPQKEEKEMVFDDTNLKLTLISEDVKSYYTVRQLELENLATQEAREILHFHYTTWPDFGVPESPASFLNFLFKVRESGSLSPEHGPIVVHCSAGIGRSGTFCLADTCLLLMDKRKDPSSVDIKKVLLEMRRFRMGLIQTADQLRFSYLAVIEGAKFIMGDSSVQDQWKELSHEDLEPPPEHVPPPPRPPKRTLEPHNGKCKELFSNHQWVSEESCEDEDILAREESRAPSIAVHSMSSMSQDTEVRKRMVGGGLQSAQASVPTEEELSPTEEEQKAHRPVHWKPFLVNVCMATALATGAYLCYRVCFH
Method in brief: (§1)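 Rat recombinant PTP1B in 33 mM TRIS-HCl, 2 mM EDTA, 50 mM β-mercaptoethanol, pH 7.4 (about 1000-2000 nmol/min/mg). Preincubated 10 min at 37 °C with or without compound in HEPES buffer pH 7.4. Released phosphate read by malachite green-ammonium molybdate at 650 nm against a phosphate standard. Quadruplicates. IC50 by four-parameter logistic fit.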

[2] = molecular target: T2, Tyrosine-protein phosphatase non-receptor type 1 (Rattus norvegicus) (UniProt P20417); assay: Inhibition of PTPase (PTP1B) activity in rat hepatic membrane at 50 uM concentration, using pNPP as the substrate; assay type: cell membranes; settings: Liver
T2 sequence (whole entry): T1 sequence (P20417 whole entry)
Method in brief: (§2)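 Liver membranes from male Sprague-Dawley rats (100-150 g), about 30 µg protein per well. Preincubated 10 min at 37 °C with compound in 1.25% DMSO in 50 mM HEPES pH 7.4. Then 6.33 mM pNPP for 30 min at 37 °C, stopped with NaOH. p-Nitrophenol read at 410 nm. Run in triplicate. Reported as percent of untreated control.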

[3] = molecular target: T2, Tyrosine-protein phosphatase non-receptor type 1 (Rattus norvegicus); assay: Inhibition of PTPase activity using recombinant r-PTP1B as the enzyme and IR-triphosphopeptide as substrate at 50 uM; method in brief: as §1
Mus musculus [4] = assay: Evaluated for their ability to decrease plasma insulin levels in mouse at a dose 100 mg/kg/day.,**p indicates <0.01; assay type: functional
Method in brief: (§3)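 Mice dosed orally once daily for 4 days; plasma glucose and insulin measured and expressed as percent change versus a vehicle-treated group (mean ± SE, 4-6 mice/group). NS is generally less than -15% change. Significance is versus vehicle-treated mice.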

Mus musculus [5] = assay: Evaluated in vivo for their ability to decrease plasma glucose levels in diabetic C57BL/KsJ ob/ob mouse at a dose 100 mg/kg/day.,**p indicates <0.01; assay type: functional; method in brief: as §3
[6] = molecular target: T3, Tyrosine-protein phosphatase non-receptor type 1 (Homo sapiens) (UniProt P18031); assay: % inhibition of PTPase activity, recombinant Protein Tyrosine Phosphatase 1b as the enzyme at a concentration 50 uM.; method in brief: as §1
T3 sequence (whole entry): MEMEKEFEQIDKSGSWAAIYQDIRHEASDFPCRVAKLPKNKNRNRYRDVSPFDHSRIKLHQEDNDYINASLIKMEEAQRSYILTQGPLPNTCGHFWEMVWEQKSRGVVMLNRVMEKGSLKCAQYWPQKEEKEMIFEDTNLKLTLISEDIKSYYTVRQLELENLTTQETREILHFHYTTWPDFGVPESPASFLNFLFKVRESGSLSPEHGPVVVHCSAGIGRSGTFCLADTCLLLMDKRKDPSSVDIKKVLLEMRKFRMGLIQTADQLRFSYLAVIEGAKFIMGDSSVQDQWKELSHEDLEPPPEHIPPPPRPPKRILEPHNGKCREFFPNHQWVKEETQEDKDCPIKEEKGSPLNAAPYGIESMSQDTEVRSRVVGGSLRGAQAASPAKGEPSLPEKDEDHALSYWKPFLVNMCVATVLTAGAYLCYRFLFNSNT

Mus musculus [7] = assay: Evaluated in vivo for their ability to decrease plasma glucose levels in diabetic C57BL/KsJ ob/ob mouse at a dose 100 mg/kg/day,**p indicates <0.01; assay type: functional; method in brief: as §3
Mus musculus [8] = assay: Evaluated for their ability to decrease plasma insulin levels in mouse at a dose 100 mg/kg/day,**p indicates <0.01; assay type: functional; method in brief: as §3
Mus musculus [9] = assay: Evaluated in vivo for their ability to decrease plasma glucose levels in diabetic C57BL/KsJ db/db mouse at a dose 100 mg/kg/day *p indicates <0.05; assay type: functional
Method in brief: (§4)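 Diabetic db/db or ob/ob mice dosed orally once daily for 4 days. Plasma glucose and insulin reported as percent change from a vehicle-treated group. 4-6 mice per group. Significance set at p < 0.05 or p < 0.01 versus vehicle; NS means generally less than -15% change.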

Mus musculus [10] = assay: Evaluated for their ability to decrease plasma insulin levels in mouse at a dose 100 mg/kg/day. **p indicates <0.01; assay type: functional; method in brief: as §3
Mus musculus [11] = assay: Evaluated in vivo for their ability to decrease plasma glucose levels in diabetic C57BL/KsJ ob/ob mouse at a dose 100 mg/kg/day. **p indicates <0.01; assay type: functional; method in brief: as §4
[12] = molecular target: T1, Tyrosine-protein phosphatase non-receptor type 1; assay: Inhibition of PTPase activity in rat hepatic membrane at a concentration of 50 uM using pNPP as the substrate; assay type: cell membranes, Liver; method in brief: as §2
Mus musculus [13] = assay: Evaluated for their ability to decrease plasma insulin levels in mouse at a dose 100 mg/kg/day.; assay type: functional; method in brief: as §3
Mus musculus [14] = assay: Evaluated in vivo for their ability to decrease plasma glucose levels in diabetic C57BL/KsJ ob/ob mouse at a dose 100 mg/kg/day; **p indicates <0.01; assay type: functional; method in brief: as §3
Mus musculus [15] = assay: Evaluated in vivo for their ability to decrease plasma glucose levels in diabetic C57BL/KsJ db/db mouse at a dose 100 mg/kg/day; *p indicates <0.05; assay type: functional; method in brief: as §3
Mus musculus [16] = assay: Evaluated for their ability to decrease plasma insulin level at a dose of 20 mg/kg/day; **p indicates <0.01; assay type: functional; method in brief: as §3
Mus musculus [17] = assay: Evaluated in vivo for their ability to decrease plasma glucose levels in diabetic C57BL/KsJ ob/ob mouse at a dose 20 mg/kg/day; **p indicates <0.01; assay type: functional; method in brief: as §3
[18] = molecular target: T2, Tyrosine-protein phosphatase non-receptor type 1 (Rattus norvegicus); assay: Inhibition of Protein-tyrosine phosphatase 1B activity in rat hepatic membrane at a concentration of 50 uM using pNPP as the substrate; assay type: cell membranes; settings: Liver; method in brief: as §2
[19] = molecular target: T2, Tyrosine-protein phosphatase non-receptor type 1 (Rattus norvegicus); assay: Inhibition of PTPase activity using recombinant Protein-tyrosine phosphatase 1B as the enzyme and IR-triphosphopeptide as substrate at 50 uM
Method in brief: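 Recombinant rat PTP1B (human 321-aa form assayed the same way), activity about 1000-2000 nmol/min/mg, preincubated with compound for 10 min at 37 °C in HEPES pH 7.4. The reaction is started with 50 µM triphosphorylated insulin receptor 1142-1153 dodecapeptide and run 30 min at 37 °C. Released phosphate read by malachite green-molybdate at 650 nm, in quadruplicate. Result is percent inhibition versus control.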

Mus musculus [20] = assay: Evaluated in vivo for their ability to decrease plasma glucose levels in diabetic C57BL/KsJ ob/ob mouse at a dose 100 mg/kg/day, **p indicates <0.01; assay type: functional; method in brief: as §3
Mus musculus [21] = assay: Evaluated in vivo for their ability to decrease plasma glucose levels in diabetic C57BL/KsJ ob/ob mouse at a dose 10 mg/kg/day, *p indicates <0.05; assay type: functional; method in brief: as §3
Mus musculus [22] = assay: Evaluated for their ability to decrease plasma insulin levels in mouse at a dose 100 mg/kg/day, **p indicates <0.01; assay type: functional; method in brief: as §3
Mus musculus [23] = assay: Evaluated in vivo for their ability to decrease plasma glucose levels in diabetic C57BL/KsJ db/db mouse at a dose 100 mg/kg/day, *p indicates <0.05; assay type: functional; method in brief: as §3
[24] = molecular target: T1, Tyrosine-protein phosphatase non-receptor type 1; assay: Inhibition of PTPase activity using recombinant r-PTP1B as the enzyme and IR-triphosphopeptide as substrate; method in brief: as §1
Mus musculus [25] = assay: Evaluated in vivo for their ability to decrease plasma glucose levels in diabetic C57BL/KsJ ob/ob mouse at a dose 100 mg/kg/day *p indicates <0.05; assay type: functional; method in brief: as §4
Mus musculus [26] = assay: Evaluated for their ability to decrease plasma insulin levels in mouse at a dose 100 mg/kg/day, *p indicates <0.05; assay type: functional; method in brief: as §4

C/C(=C\Cn1oc(=O)[nH]c1=O)c1cccc(OCC#Cc2cc(C(F)(F)F)cc(C(F)(F)F)c2)c1
IC50 [1]: 25 µM
inhibition [2]: 62%

CCCC/C(=C\Cn1oc(=O)[nH]c1=O)c1cccc(OCc2nc(-c3ccc(C(F)(F)F)cc3)oc2C)c1
inhibition [3]: 1.9%
Decrease (Mus musculus [4]): 88%
Decrease (Mus musculus [5]): 61%
inhibition [6]: 1.4%

Cc1oc(-c2ccc(C(F)(F)F)cc2)nc1COc1cccc(/C(=C/Cn2oc(=O)[nH]c2=O)c2ccccc2)c1
inhibition [3]: 1.1%
Decrease (Mus musculus [7]): 55%
Decrease (Mus musculus [8]): 74%
inhibition [2]: 24%

C/C(=C\c1cccc(OCc2nc(-c3ccc(C(F)(F)F)cc3)oc2C)c1)Cn1oc(=O)[nH]c1=O
Decrease (Mus musculus [9]): 36%
inhibition [3]: 7%
Decrease (Mus musculus [10]): 28%
Decrease (Mus musculus [11]): 37%
Inhibition % [12]: 71%

CC/C(=C\Cn1oc(=O)[nH]c1=O)c1cccc(OCc2nc(-c3ccc(C(F)(F)F)cc3)oc2C)c1
Decrease (Mus musculus [13]): 80%
Decrease (Mus musculus [14]): 71%
Decrease (Mus musculus [15]): 63%
Decrease (Mus musculus [16]): 32%
Decrease (Mus musculus [17]): 32%
inhibition [18]: 57%
inhibition [19]: 90%

C/C(=C\Cn1oc(=O)[nH]c1=O)c1cccc(OCc2nc(-c3ccc(C(F)(F)F)cc3)oc2C)c1
inhibition [3]: 1.9%
Decrease (Mus musculus [20]): 58%
Decrease (Mus musculus [21]): 20%
Decrease (Mus musculus [22]): 86%
inhibition [2]: 49%
Decrease (Mus musculus [23]): 62%

C/C(=C\Cn1sc(=O)[nH]c1=O)c1cccc(OCc2nc(-c3ccc(C(F)(F)F)cc3)oc2C)c1
IC50 [24]: 3.8 µM
Decrease (Mus musculus [25]): 29%
Decrease (Mus musculus [26]): 26%
inhibition [2]: Not significant
